For 40 compounds, cytotoxicity results are on record in ChEMBL document CHEMBL4513216, “Probing the Open Global Health Chemical Diversity Library for Multistage-Active Starting Points for Next-Generation Antimalarials” (ACS Infect Dis, 2020).

SMILES strings stand for the structures.

This series can be described thus: Toxicity liver stage against HepG2, at 10uM. Format: cell-based. On the set-up: test concentration 10 uM, cell line HepG2-A16-CD81EGFP. To be noted: human, HepG2-A16-CD81EGFP cells; read-out: INHIBITION
Summed up:
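Uninfected HepG2-A16-CD81EGFP cells, 3 × 10^3 per well, 1536-well, plated on prespotted compound at 10 μM final, parasite-free screening media added to match infected plates; puromycin 10 μM positive, DMSO 0.5% negative; run in parallel with 48 h PbLuc assay at 37 °C, 5% CO2; viability by CellTiter-Glo luminescence, normalized to controls.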
In the case of `CS(=O)(=O)NCC(Cc1cccc(F)c1)N1CCNC1=O` (stereo not given), the cytotoxicity at 10 µM is -2.91%.

As to `O=S(=O)(Nc1cnc(N2CCCC2)nc1)c1ccc(F)cc1F`, the cytotoxicity at 10 µM was -14.4%.

With `Cn1cnc(S(=O)(=O)NCC2(O)CCc3ccccc3C2)c1` (stereo not given), the cytotoxicity at 10 µM is -4.2%.

Consider `Cn1cnnc1S(=O)(=O)C1CCN(S(=O)(=O)c2ccccc2F)CC1`, for which the cytotoxicity at 10 µM was -2.08%.

As for `Cc1ccc(Cl)cc1N1CCN(CC(=O)NCc2ccco2)CC1`, the cytotoxicity at 10 µM is 1.67%.

Turning to `CC(NC(=O)C(C)(C)C)c1cc(O)nc(-c2cccnc2)n1` (stereo not given), the cytotoxicity at 10 µM was found to be 6.5%.

For `Cn1ccnc1C(O)c1ccccc1N1CCN(Cc2cccs2)CC1` (stereo not given), the cytotoxicity at 10 µM turned out to be 5.03%.

For `CC(=O)N1CCCN(CCCSCc2ccccc2)CC1`, the cytotoxicity at 10 µM is -4.53%.

Regarding `CCn1ccnc1CN1CCCN(C(=O)c2cncnc2C)CC1`, the cytotoxicity at 10 µM worked out at 5.65%.

In the case of `CC(NC(=O)NCCC1=CCCCC1)c1nncn1C` (stereo not given), the cytotoxicity at 10 µM was -11.7%.

As for `O=C(C1CCCO1)N1CCC(c2nc(-c3ccccc3)n[nH]2)CC1` (stereo not given), the cytotoxicity at 10 µM was -10.9%.

Regarding `CC(CC(=O)NCCCn1cccn1)c1cccnc1` (stereo not given), the cytotoxicity at 10 µM was -1.66%.

`COc1ccc(CNC(=O)CN2CCc3ccccc32)cc1`: the cytotoxicity at 10 µM turned out to be 10.5%.

For the compound `COCCC(C)NC(=O)N1CCC(n2ccc(C(F)(F)F)n2)CC1` (stereo not given), the cytotoxicity at 10 µM is -3.9%.

As for `CCSc1cc(C(=O)NCC(C)(C)N(C)C)ccn1`, the cytotoxicity at 10 µM is -13.4%.

As for `CCOc1cncc(N(C)CC(=O)NC)n1`, the cytotoxicity at 10 µM came out at 2.16%.

`CCn1cc(CNCCNc2ncc(Cl)cc2Cl)cn1`: the cytotoxicity at 10 µM is -4.27%.

In the case of `CC(C(=O)Nc1cc(F)ccc1F)N1CCN(Cc2ncc[nH]2)CC1` (stereo not given), the cytotoxicity at 10 µM was -15.8%.

Consider `CCn1nc(C)cc1C(=O)N1C[C@@H]2C[C@@H](c3nc(C)cs3)O[C@@H]2C1`, for which the cytotoxicity at 10 µM was found to be 3.39%.

For `CCn1c(Cn2cncn2)nnc1C1CCN(C2CCOCC2)CC1`, the cytotoxicity at 10 µM was 9.23%.

With `CCCN(Cc1cccnc1)C(=O)C1CCS(=O)(=O)CC1`, the cytotoxicity at 10 µM was -9.03%.

For `Clc1ccc(-n2cnnc2CCCN2CCOCC2)cc1`, the cytotoxicity at 10 µM was 5.52%.

For `CC(=O)N1CCCn2nc(CNS(=O)(=O)N3CCC(C)CC3)cc2C1`, the cytotoxicity at 10 µM came to 9.91%.

In the case of `CNC(=O)Cc1ccc(-n2ccnc2-c2cccc(C(=O)O)c2)cc1`, the cytotoxicity at 10 µM was -7.9%.

For the compound `CN(C)Cc1nc(C(=O)N2CCCC(COc3ccc(F)cc3)C2)cs1` (stereo not given), the cytotoxicity at 10 µM was -6.09%.

For `O=C(O)[C@@H]1CN(C(=O)c2ccc3nccnc3c2)C[C@H]1c1ccncc1`, the cytotoxicity at 10 µM was -11.3%.

`COc1cccc2c1OCC(C(=O)NCc1ncc3c(n1)CCC3)C2` (stereo not given): the cytotoxicity at 10 µM was -8.51%.

For the compound `CC(=O)c1cccc(OCc2cc(C(=O)N3CCCCO3)n[nH]2)c1`, the cytotoxicity at 10 µM came out at 2.19%.

As for `CN(C)c1nccnc1N1CC[C@@]2(O)CCNC[C@H]2C1`, the cytotoxicity at 10 µM was 7.12%.

For the compound `CCNc1ncc(C(=O)N(C)C(C)c2ccc3c(c2)OCCO3)cn1` (stereo not given), the cytotoxicity at 10 µM was -0.75%.

Regarding `O=C(O)c1nn(CC2CC2)c2c1CN(S(=O)(=O)c1cccnc1)CC2`, the cytotoxicity at 10 µM came out at 3.16%.

Regarding `Cc1ccc(OCC(C)NS(C)(=O)=O)cc1C` (stereo not given), the cytotoxicity at 10 µM worked out at 9.98%.

Consider `CC1CN(CCc2ccccn2)CCN1c1ccc2nncn2n1` (stereo not given), for which the cytotoxicity at 10 µM was -3.43%.

As for `Cc1ccc(CN(C)C(=O)CN2CCCC(Cn3cncn3)C2)o1` (stereo not given), the cytotoxicity at 10 µM was -24.4%.

`CCc1noc(CN2CCN(CCO)CC2)n1`: the cytotoxicity at 10 µM was -6.13%.

Consider `Cc1ccc(CN2CCO[C@H]3[C@@H](OCc4cccnc4)CC[C@@H]32)o1`, for which the cytotoxicity at 10 µM was -0.58%.

For the compound `Cc1cccc(CN2Cc3ccnn3CC(COCC3CC3)C2)n1` (stereo not given), the cytotoxicity at 10 µM was found to be 2.13%.

Consider `c1cc(CN2C[C@@H]3OCCN(CCN4CCCC4)[C@@H]3C2)co1`, for which the cytotoxicity at 10 µM was determined as 6.13%.

As for `CCN1CCC(N2CCC(C(=O)N(C)C)CC2)CC1`, the cytotoxicity at 10 µM was 0.486%.

For the compound `c1cnc(N2C[C@H]3CC[C@@H](C2)N(Cc2ccsc2)C3)nc1`, the cytotoxicity at 10 µM worked out at 1.2%.
